Converted amounts (≈) assume the structure as drawn.
Key:
Assay type in all cases: functional
Staphylococcus aureus [1] = assay: Antibacterial activity against Staphylococcus aureus CGMCC 1.8721 measured after 12 to 14 hrs
Summary of the method: (§1)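 Twofold (double) dilution method for in vitro antibacterial activity, with fosfomycin sodium, ciprofloxacin and propineb as positive controls.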

Ralstonia solanacearum = assay: Antibacterial activity against Ralstonia solanacearum CGMCC 1.12711 measured after 12 to 14 hrs
Summary of the method: (§2)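 In vitro double dilution method, run alongside fosfomycin sodium, ciprofloxacin and propineb as positive controls.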

Bacillus cereus [2] = assay: Antibacterial activity against Bacillus cereus CGMCC 1.1846 measured after 12 to 14 hrs; summary of the method: as §1
Staphylococcus aureus [3] = assay: Antibacterial activity against methicillin-resistant Staphylococcus aureus ATCC 43300 measured after 12 to 14 hrs; summary of the method: as §2
Bacillus cereus [4] = assay: Potency index, ratio of ciprofloxacin MIC to test compound MIC for Bacillus cereus CGMCC 1.1846
Staphylococcus aureus [5] = assay: Potency index, ratio of ciprofloxacin MIC to test compound MIC for methicillin-resistant Staphylococcus aureus ATCC 43300

COC(=O)c1cc2c3ccccc3n(Cc3ccccc3F)c2c(-c2cn(C(C)=O)c3ccccc23)n1
MIC (Staphylococcus aureus [1]): > 100 µM | MIC (Ralstonia solanacearum): > 100 µM | MIC (Bacillus cereus [2]): > 100 µM | MIC (Staphylococcus aureus [3]): > 100 µM

COC(=O)c1cc2c3ccccc3n(Cc3cccc(F)c3)c2c(-c2cn(C(C)=O)c3ccccc23)n1
MIC (Staphylococcus aureus [1]): > 100 µM | MIC (Ralstonia solanacearum): > 100 µM | MIC (Bacillus cereus [2]): > 100 µM | MIC (Staphylococcus aureus [3]): > 100 µM

OCc1cc2c3ccccc3n(Cc3ccc(C(F)(F)F)cc3)c2c(-c2c[nH]c3ccccc23)n1
MIC (Staphylococcus aureus [1]): 25 µM (≈ 11.8 µg/mL) | MIC (Ralstonia solanacearum): 25 µM (≈ 11.8 µg/mL) | MIC (Bacillus cereus [2]): 25 µM (≈ 11.8 µg/mL) | MIC (Staphylococcus aureus [3]): 25 µM (≈ 11.8 µg/mL)

COC(=O)c1cc2c3ccccc3n(Cc3ccc(C(F)(F)F)cc3)c2c(-c2cn(C(C)=O)c3ccccc23)n1
MIC (Staphylococcus aureus [1]): > 100 µM | MIC (Ralstonia solanacearum): > 100 µM | MIC (Bacillus cereus [2]): > 100 µM | MIC (Staphylococcus aureus [3]): > 100 µM

OCc1cc2c3ccccc3n(Cc3cccc(Cl)c3)c2c(-c2c[nH]c3ccccc23)n1
MIC (Staphylococcus aureus [1]): 25 µM (≈ 10.9 µg/mL) | MIC (Ralstonia solanacearum): 50 µM (≈ 21.9 µg/mL) | MIC (Bacillus cereus [2]): 25 µM (≈ 10.9 µg/mL) | MIC (Staphylococcus aureus [3]): > 100 µM

COC(=O)c1cc2c3ccccc3n(Cc3cccc(C(F)(F)F)c3)c2c(-c2cn(C(C)=O)c3ccccc23)n1
MIC (Staphylococcus aureus [1]): > 100 µM | MIC (Ralstonia solanacearum): > 100 µM | MIC (Bacillus cereus [2]): > 100 µM | MIC (Staphylococcus aureus [3]): > 100 µM

OCc1cc2c3ccccc3n(Cc3ccccc3Br)c2c(-c2c[nH]c3ccccc23)n1
MIC (Staphylococcus aureus [1]): 12.5 µM (≈ 6.03 µg/mL) | MIC (Ralstonia solanacearum): 50 µM (≈ 24.1 µg/mL) | MIC (Bacillus cereus [2]): 25 µM (≈ 12.1 µg/mL) | MIC (Staphylococcus aureus [3]): > 100 µM

Cc1ccccc1Cn1c2ccccc2c2cc(CO)nc(-c3c[nH]c4ccccc34)c21
MIC (Staphylococcus aureus [1]): 25 µM (≈ 10.4 µg/mL) | MIC (Ralstonia solanacearum): 12.5 µM (≈ 5.22 µg/mL) | MIC (Bacillus cereus [2]): 50 µM (≈ 20.9 µg/mL) | MIC (Staphylococcus aureus [3]): > 100 µM

OCc1cc2c3ccccc3n(Cc3ccccc3)c2c(-c2c[nH]c3ccccc23)n1
MIC (Staphylococcus aureus [1]): 12.5 µM (≈ 5.04 µg/mL) | MIC (Ralstonia solanacearum): 12.5 µM (≈ 5.04 µg/mL) | MIC (Bacillus cereus [2]): 12.5 µM (≈ 5.04 µg/mL) | MIC (Staphylococcus aureus [3]): 100 µM (≈ 40.3 µg/mL)

OCc1cc2c3ccccc3n(Cc3cccc(Br)c3)c2c(-c2c[nH]c3ccccc23)n1
MIC (Staphylococcus aureus [1]): 25 µM (≈ 12.1 µg/mL) | MIC (Ralstonia solanacearum): 25 µM (≈ 12.1 µg/mL) | MIC (Bacillus cereus [2]): 25 µM (≈ 12.1 µg/mL) | MIC (Staphylococcus aureus [3]): > 100 µM

COC(=O)c1cc2c3ccccc3n(Cc3cccc(Br)c3)c2c(-c2cn(C(C)=O)c3ccccc23)n1
MIC (Staphylococcus aureus [1]): > 100 µM | MIC (Ralstonia solanacearum): > 100 µM | MIC (Bacillus cereus [2]): > 100 µM | MIC (Staphylococcus aureus [3]): > 100 µM

COC(=O)c1cc2c3ccccc3n(Cc3ccccc3C(F)(F)F)c2c(-c2cn(C(C)=O)c3ccccc23)n1
MIC (Staphylococcus aureus [1]): > 100 µM | MIC (Ralstonia solanacearum): > 100 µM | MIC (Bacillus cereus [2]): > 100 µM | MIC (Staphylococcus aureus [3]): > 100 µM

COC(=O)c1cc2c3ccccc3n(Cc3cccc(C)c3)c2c(-c2cn(C(C)=O)c3ccccc23)n1
MIC (Staphylococcus aureus [1]): > 100 µM | MIC (Ralstonia solanacearum): > 100 µM | MIC (Bacillus cereus [2]): > 100 µM | MIC (Staphylococcus aureus [3]): > 100 µM

COC(=O)c1cc2c3ccccc3n(Cc3cccc(Cl)c3)c2c(-c2cn(C(C)=O)c3ccccc23)n1
MIC (Staphylococcus aureus [1]): > 100 µM | MIC (Ralstonia solanacearum): > 100 µM | MIC (Bacillus cereus [2]): > 100 µM | MIC (Staphylococcus aureus [3]): > 100 µM

OCc1cc2c3ccccc3n(Cc3ccccc3F)c2c(-c2c[nH]c3ccccc23)n1
MIC (Staphylococcus aureus [1]): 25 µM (≈ 10.5 µg/mL) | MIC (Ralstonia solanacearum): 25 µM (≈ 10.5 µg/mL) | MIC (Bacillus cereus [2]): 50 µM (≈ 21.1 µg/mL) | MIC (Staphylococcus aureus [3]): > 100 µM

OCc1cc2c3ccccc3n(Cc3ccc(Cl)cc3)c2c(-c2c[nH]c3ccccc23)n1
MIC (Staphylococcus aureus [1]): 25 µM (≈ 10.9 µg/mL) | MIC (Ralstonia solanacearum): 12.5 µM (≈ 5.47 µg/mL) | MIC (Bacillus cereus [2]): 12.5 µM (≈ 5.47 µg/mL) | MIC (Staphylococcus aureus [3]): 50 µM (≈ 21.9 µg/mL)

COC(=O)c1cc2c3ccccc3n(Cc3ccccc3Br)c2c(-c2cn(C(C)=O)c3ccccc23)n1
MIC (Staphylococcus aureus [1]): > 100 µM | MIC (Ralstonia solanacearum): > 100 µM | MIC (Bacillus cereus [2]): > 100 µM | MIC (Staphylococcus aureus [3]): > 100 µM

OCc1cc2c3ccccc3n(Cc3ccc(F)cc3)c2c(-c2c[nH]c3ccccc23)n1
MIC (Staphylococcus aureus [1]): 6.25 µM (≈ 2.63 µg/mL) | MIC (Ralstonia solanacearum): 6.25 µM (≈ 2.63 µg/mL) | MIC (Bacillus cereus [2]): 3.12 µM (≈ 1.32 µg/mL) | MIC (Staphylococcus aureus [3]): 3.12 µM (≈ 1.32 µg/mL) | Ratio (Bacillus cereus [4]): 2 | Ratio (Staphylococcus aureus [5]): 4

Reference: ChEMBL document CHEMBL4270603, “Computer-aided drug discovery: Novel 3,9-disubstituted eudistomin U derivatives as potent antibacterial agents” (Eur J Med Chem, 2018)
